Experimental data collected from several papers.
Medium: plasma

SMILES | system | setting | bioavailability [%]
Cc1nc2ccccc2n1Cc1ccc(C(=O)NO)cc1F | male CD-1 mouse | oral, 30 mg/kg | ~21
Cc1ccc2cncc(N3CCc4c(cc(Cn5ccnc5)cc4-c4cn(C)nc4C(F)(F)F)C3=O)c2c1 | male CD-1 mouse | oral, 50 mg/kg | 56
c1ccc2[nH]c(CNc3nc(N4CCOCC4)nc4c3ncn4-c3ccsc3)nc2c1 | mouse | intravenous, 1 mg/kg | 0
C=CC(=O)Nc1cccc(Nc2nc(Nc3ccc(N4CCN(C(C)=O)CC4)cc3OC)ncc2C(F)(F)F)c1 | female mouse | oral, 20 mg/kg | 65
Cc1c(C(=O)Nc2ccccc2)sc(N)c1C(N)=O | male CD-1 mouse | oral, 10 mg/kg | 34
CC[C@H](C)[C@@H]1NC(=O)[C@@](C)(NC(=O)[C@H](CCCNC(=N)N)NC(=O)[C@H](CC(C)C)NC(=O)[C@@H](NC(=O)[C@H](CCC(N)=O)NC(=O)[C@H](CC(C)C)NC(C)=O)[C@@H](C)O)CCCC=CCCC[C@@](C)(C(=O)N[C@@H](CC(C)C)C(=O)N[C@@H](Cc2ccc3ccccc3c2)C(N)=O)NC(=O)[C@H](CCCNC(=N)N)NC(=O)[C@H](CCC(N)=O)NC1=O | male BALB/c mouse | intraperitoneal, 5 mg/kg | 81.1
CCc1ccc(Cc2cc([C@@H]3O[C@H](CO)[C@@H](O)[C@H](O)[C@H]3O)cc3c2CCC3)cc1 | male C57BL/6 mouse | oral, 0.3 mg/kg | > 100
O=C(Nc1nccs1)C(c1cc(F)ccc1O)N1Cc2ccccc2C1=O (stereo not shown) | mouse | oral, 20 mg/kg | 26
CCc1cc(OC)c2nccc(N3CCc4c(cc(Cn5ccnc5)cc4-c4cn(C)nc4C(F)(F)F)C3=O)c2c1 | male CD-1 mouse | oral, 150 mg/kg | 135
CN[C@@H](C)C(=O)N[C@H]1CN(C(=O)CC(C)C)CC[C@H]2CC[C@@H](C(=O)NC(c3ccccc3)c3ccccc3)N2C1=O | SCID mouse | oral, 100 mg/kg, tumour-bearing | 42.7
COc1cc(N2CCN(C)CC2)ccc1Nc1ncc2c(n1)N(C)c1ccccc1C(=O)N2CC(F)(F)F | male Swiss mouse | oral, 10 mg/kg | 81
COc1nc(-c2cc(C)c(N[C@@H](C)c3c(F)cc(F)cc3F)nn2)ccc1-n1cnc(C)c1 | male CD-1 mouse | oral, 5 mg/kg, single dose | 63.7
COc1cc2ccccc2cc1C(=O)NC(=S)Nc1ccc(-c2nc3ccccc3[nH]2)cc1 | mouse | oral, 5 mg/kg | < 1
N[C@@H](CSSC[C@H](N)C(=O)O)C(=O)O | Kunming mouse | oral, 50 mg/kg | 15.1
C=CC(=O)N1CC2CC(n3nc(-c4ccc(C(=O)Nc5ccccn5)cc4)c4c(N)ncnc43)CC2C1 (stereo not shown) | male BALB/c mouse | oral, 3 mg/kg | 47
OC[C@H]1O[C@@H](c2ccc(Cl)c(Cc3ccc(O[C@H]4CCOC4)cc3)c2)[C@H](O)[C@@H](O)[C@@H]1O | CD-1 mouse | oral, 10 mg/kg | 25.6
NC[C@@H]1O[C@H](O[C@H]2[C@@H](O)[C@H](O[C@@H]3[C@@H](O)[C@H](N)C[C@H](N)[C@H]3O[C@H]3O[C@H](CO)[C@@H](O)[C@H](O)[C@H]3N)O[C@@H]2CO)[C@H](N)[C@@H](O)[C@@H]1O | male BALB/c mouse | oral, 500 mg/kg | 0.3
COc1ccc2nccc(N3CCc4c(cc(Cn5ccnc5)cc4-c4cn(C)nc4C(F)(F)F)C3=O)c2c1 | male CD-1 mouse | oral, 10 mg/kg | 34
Oc1ccc(C(c2ccc(O)cc2)(C(F)(F)F)C(F)(F)F)cc1 | mouse | oral, 34 mg/kg, single dose | 3 to 6
Nc1ncc(-c2ccncc2)nc1Nc1ccc2[nH]ccc2c1 | male C57BL/6 mouse | oral, 30 mg/kg | 89
O=C(CC1Cc2ccccc2C1)N[C@H](CN1CCCC1)[C@H](O)c1ccc(OC(F)(F)F)cc1 | CD-1 mouse | oral, 10 mg/kg | 34
COc1cc(OC)c2nccc(N3CCc4c(cc(Cn5ccnc5)cc4-c4cn(C)nc4C(F)(F)F)C3=O)c2c1 | male CD-1 mouse | oral, 50 mg/kg | 452
O=C1Nc2cc(F)cc(F)c2C(=O)CCc2ccccc21 | male Swiss mouse | oral | ~20
CCc1cc(C(=O)NC)c2nccc(N3CCc4c(cc(Cn5ccnc5)cc4-c4cn(C)nc4C(F)(F)F)C3=O)c2c1 | male CD-1 mouse | oral, 50 mg/kg | 175
CSc1cc(Oc2ccnc3[nH]c(=O)cnc23)ccc1NC(=O)Nc1cc(C(C)(C)C)nn1-c1ccccc1 | BALB/c mouse | oral, 10 mg/kg | 58
